The source made the active and inactive calls. The calls are words filed in the database; no cut-off is given here.

By IC50 is commonly meant the concentration that inhibits the measured activity by half.

The target in assay [1] is T1, Tyrosine-protein phosphatase non-receptor type 1 (Homo sapiens) (UniProt P18031).
T1 sequence (whole entry): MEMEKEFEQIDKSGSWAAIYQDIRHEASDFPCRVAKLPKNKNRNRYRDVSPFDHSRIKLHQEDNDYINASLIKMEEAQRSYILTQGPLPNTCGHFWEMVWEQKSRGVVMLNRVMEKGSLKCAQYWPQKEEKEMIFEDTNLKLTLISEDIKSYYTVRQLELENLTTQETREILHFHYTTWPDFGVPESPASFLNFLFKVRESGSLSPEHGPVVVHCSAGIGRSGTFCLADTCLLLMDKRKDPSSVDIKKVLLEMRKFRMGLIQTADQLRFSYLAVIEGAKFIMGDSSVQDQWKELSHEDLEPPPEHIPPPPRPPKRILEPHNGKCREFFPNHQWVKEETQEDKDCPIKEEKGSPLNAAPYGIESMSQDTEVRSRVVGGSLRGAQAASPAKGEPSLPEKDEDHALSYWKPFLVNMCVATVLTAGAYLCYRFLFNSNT
As to the kind of experiment: Inhibition of human recombinant PTP1B assessed as inhibition of para-nitrophenyl phosphate to para-nitrophenol conversion at 100 uM by spectrophotometry. Put shortly:
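GST-tagged human PTP1B, expressed in E. coli BL21 and purified on GST beads, hydrolyses pNPP to p-nitrophenol, read as absorbance at 405 nm. Compounds were dissolved in 100% DMSO, and the inhibitory rate was recorded. BPV(phen) served as the reference.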

Assay [2] concerns the target T2, Tyrosine-protein phosphatase non-receptor type 1 (Homo sapiens, UniProt P18031).
T2 sequence (P18031 whole entry): T1 sequence (whole entry)
The assay is described as follows: Inhibition of human recombinant PTP1B assessed as inhibition of para-nitrophenyl phosphate to para-nitrophenol conversion by spectrophotometry. Put shortly: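 Recombinant human GST-PTP1B, from E. coli BL21 pellets purified on a GST bead column, converts pNPP to p-nitrophenol, measured at 405 nm. Compounds were dissolved in 100% DMSO and tested over a dose series. IC50 came from a sigmoidal dose-response curve with variable slope. BPV(phen) served as the reference.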

`O=C1CCNC(=O)c2c1ccn2Cc1ccc(-c2cccc(O)c2)cc1`: in assay [1], the inhibition result was “inactive”. Turning to `O=C1c2c(ccn2Cc2ccccc2)/C(=N/O)CCN1Cc1ccccc1`, in assay [1], the inhibition entry is “inactive”. As to `O=C1NCCC(O)c2ccn(Cc3ccccc3)c21` (centres undefined), the inhibition entry in assay [1] was “inactive”. Turning to `O=C1NCCC(O)c2ccn(Cc3ccc(-c4ccccc4)cc3)c21` (centres undefined), the inhibition entry in assay [1] was “inactive”.

Regarding `COc1ccc(-c2ccc(Cn3c4c(c5ccccc53)C(=O)CCNC4=O)cc2)cc1`, the inhibition entry in assay [1] was “Active”. The IC50 in assay [2] came to 13.9 µM. Take `O=C1CCNC(=O)c2c1ccn2Cc1ccccc1`: the inhibition result in assay [1] is “inactive”.

As to `CC(=O)c1ccc(-n2ccc3c2C(=O)NCCC3=O)cc1`, the inhibition result in assay [1] was “inactive”. Turning to `N#Cc1ccccc1-c1ccc(Cn2ccc3c2C(=O)NCCC3=O)cc1`, in assay [1], the inhibition entry was “inactive”.

Regarding `CCCOc1ccc(-c2ccc(Cn3ccc4c3C(=O)NCCC4=O)cc2)cc1`, the inhibition entry in assay [1] is “Active”. With `CCc1ccc(-n2ccc3c2C(=O)NCCC3=O)cc1`, the inhibition entry in assay [1] is “inactive”.

`O=C1CCN(Cc2ccccc2)C(=O)c2c1ccn2Cc1ccccc1`: in assay [1], the inhibition entry was “inactive”.

For `O=C1CCNC(=O)c2c1ccn2Cc1ccc(-c2ccc(O)cc2)cc1`, in assay [1], the inhibition result is “Active”. `Cc1ccc(-c2ccc(Cn3ccc4c3C(=O)NCCC4=O)cc2)cc1`: the inhibition result in assay [1] was “Active”. As for `O=C1CCNC(=O)c2c1ccn2-c1ccc(C(F)(F)F)cc1`, in assay [1], the inhibition entry is “inactive”. For the compound `COc1ccc(-c2ccc(Cn3ccc4c3C(=O)NCCC4=O)cc2)cc1`, the inhibition result in assay [1] is “Active”.

Consider `O=C1CCNC(=O)c2c1ccn2Cc1ccc(-c2ccccc2)cc1`, for which the inhibition entry in assay [1] was “inactive”. Turning to `Nc1cccc(-c2ccc(Cn3ccc4c3C(=O)NCCC4=O)cc2)c1`, the inhibition result in assay [1] was “inactive”. Regarding `COc1ccc(-c2ccc(Cn3ccc4c3C(=O)NCC/C4=N\Nc3ccccn3)cc2)cc1`, the inhibition result in assay [1] was “Active”. For the same compound, in assay [2], the IC50 stood at 14.9 µM.

As for `O=C1NCC=Cc2ccn(Cc3ccccc3)c21`, the inhibition result in assay [1] was “inactive”. As for `COc1ccc(-c2ccc(Cn3ccc4c3C(=O)N(C)CCC4=O)cc2)cc1`, the inhibition entry in assay [1] was “Active”.

With `O=C1CCNC(=O)c2c1ccn2-c1ccccc1`, the inhibition result in assay [1] is “inactive”. For `CCCCOc1ccc(-c2ccc(Cn3ccc4c3C(=O)NCCC4=O)cc2)cc1`, in assay [1], the inhibition result is “Active”. For the same compound, the IC50 in assay [2] amounted to 16.4 µM. Take `COc1ccc(-n2ccc3c2C(=O)NCCC3=O)cc1`: the inhibition result in assay [1] is “inactive”. Consider `NC(=O)c1ccccc1-c1ccc(Cn2ccc3c2C(=O)NCCC3=O)cc1`, for which, in assay [1], the inhibition entry was “inactive”.

In the case of `O=C1CCNC(=O)c2[nH]ccc21`, the inhibition result in assay [1] is “Active”. Same read-out and setting: the same measure for `O=C1CCNC(=O)c2c1ccn2-c1ccc(-c2ccccc2)cc1`: “inactive”.

For the origin of these results see ChEMBL document CHEMBL1795299, “Pyrrolo[2,3-c]azepine derivatives: a new class of potent protein tyrosine phosphatase 1B inhibitors” (Bioorg Med Chem Lett, 2011).
